SENP1 FRET inh = human SENP1 catalytic domain inhibitors, primary screen, biochemical, FRET, uHTS. Sentrin-specific protease 1 (Homo sapiens), Q9P0U3. recombinant SENP1 catalytic domain, CyPet-SUMO1-YPet FRET cleavage. AID 624204, 2012. inhibition, % at 10 µM. 360,000 compounds, 0.21% hits;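 active = inhibition at least 30% at 10 µM, raw YFP signal under a set limit, fluorescence ratio 0.5 to 1.5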;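 also: 0% = enzyme with DMSO and 100% = no enzyme wells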
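Assay system: hSENP1 catalytic domain, recombinant. Amount: SENP1 enzyme, 20 pM final. Schedule: 50 min reaction, RT, dark. Technique: FRET, CFP and YFP emission. Control set: no-enzyme wells low, DMSO-plus-enzyme wells high control.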
SENP6 block = SENP6 protease inhibitors, primary screen, biochemical, luminescence, uHTS | AID 2599, 2010 | Recombinant SENP6 catalytic domain, aminoluciferin luminescence | 330,000 compounds, 1.8% hits | Sentrin-specific protease 6 (Homo sapiens), Q9GZR1 | inhibition, % at 10 µM;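 active = inhibition above about 50% at the single tested dose, limit read from the data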;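 also: plate controls were DMSO wells with enzyme for no effect and DMSO wells lacking enzyme for full effect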
SENP8 block-1 = human SENP8 protease inhibitors, primary screen, biochemical, fluorescence, Nedd8 protein substrate, uHTS. Sentrin-specific protease 8 (Homo sapiens), Q96LD8. recombinant SENP8. inhibition, % at 20 µM. 360,000 compounds, 0.64% hits. AID 602440, 2012; in the data active = inhibition mostly above about 40%, no sharp cut-off; inactive = mostly below about 27%
Target sequence (Q96LD8 whole entry, looked up): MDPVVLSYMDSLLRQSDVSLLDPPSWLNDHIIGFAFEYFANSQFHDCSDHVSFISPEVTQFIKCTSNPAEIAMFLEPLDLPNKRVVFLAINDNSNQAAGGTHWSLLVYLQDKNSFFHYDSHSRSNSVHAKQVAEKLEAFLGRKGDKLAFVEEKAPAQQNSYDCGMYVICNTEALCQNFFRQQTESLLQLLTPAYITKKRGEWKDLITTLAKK
SENP7 inh = SENP7 protease inhibitors, primary screen, biochemical, luminescence, uHTS. Sentrin-specific protease 7 (Homo sapiens), Q9BQF6. inhibition, % at 5 µM. AID 434973, 2010. 330,000 compounds, 1.5% hits. recombinant SENP7, Z-RLRGG-aminoluciferin luminescence, 40 min;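 active = inhibition above about 50% at the single test dose, limit read from the data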;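 also: plate controls were DMSO with enzyme for no effect and no enzyme buffer wells for full effect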
SENP8 block-2 = SENP8 protease inhibitors, primary screen, biochemical, luminescence. Sentrin-specific protease 8 (Homo sapiens), Q96LD8. purified SENP8, Z-RLRGG-aminoluciferin cleavage. inhibition, % at 10 µM. 330,000 compounds, 1.2% hits. AID 2540, 2010; in the data active = inhibition above about 50%
SENP8 conf = SENP8 protease inhibitors, retest, confirmation, biochemical, luminescence, single concentration. Recombinant SENP8, Z-RLRGG-aminoluciferin luminescence, 60 min. inhibition, % at 12.5 µM. shares compounds with SENP7 inh. 6,200 compounds, 40% hits;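 active = mean inhibition across replicates above about 50%, limit read from the data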
SENP6 confirm = SENP6 protease inhibitors, confirmation, biochemical, luminescence, single concentration | shares compounds with SENP7 inh | recombinant SENP6, Z-RLRGG-aminoluciferin luminescence | inhibition, % at 12.5 µM | 6,200 compounds, 58% hits | AID 488915, 2010
SENP7 confirm = SENP7 protease inhibitors, retest, confirmation, biochemical, luminescence, single concentration; shares compounds with SENP7 inh; recombinant SENP7, Z-RLRGG-aminoluciferin luminescence, 40 min; 6,200 compounds, 69% hits; inhibition, % at 12.5 µM; AID 488917, 2010
Casp3 select = caspase-3 protease inhibitors, confirmation, selectivity assay for SENP inhibitor project, biochemical, single concentration; shares compounds with SENP7 inh; purified caspase-3, Z-DEVD-aminoluciferin luminescence, 60 min; inhibition, % at 12.5 µM; 6,200 compounds, 60% hits; AID 488918, 2010;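 active = mean inhibition above about 50%, limit read from the data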;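 also: plate controls were enzyme with DMSO for no effect and wells without caspase-3 for full effect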
Target sequence (P42574 28-227 limits assumed): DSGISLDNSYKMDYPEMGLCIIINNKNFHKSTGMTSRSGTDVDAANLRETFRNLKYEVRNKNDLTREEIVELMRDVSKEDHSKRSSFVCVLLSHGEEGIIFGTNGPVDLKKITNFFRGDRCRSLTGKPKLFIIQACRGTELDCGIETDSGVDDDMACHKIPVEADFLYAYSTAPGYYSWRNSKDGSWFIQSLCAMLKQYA
SENP luc ctr = counter-screen for SENP inhibitors: luminescence interference. 6,200 compounds, 39% hits. inhibition, % at 12.5 µM. shares compounds with SENP7 inh. AID 488919. Pre-incubated SENP8/Z-RLRGG-aminoluciferin, luciferase luminescence interference;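 active = mean inhibition above about 50% when retested at one dose, limit read from the data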;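 also: plate controls were DMSO wells with completed reaction for no effect and substrate without enzyme for full effect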
* hit, by the source's call; . = no result shown. Rows were chosen to be rich in hits. Some 2.5% of all compounds tested hit in one or more screens of this group.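 The calls were made as follows, unless noted: active = mean inhibition above about 50% in the one-dose retest (limit read from the data); inactive = the rest.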

SMILES | SENP1 FRET inh | SENP6 block | SENP8 block-1 | SENP7 inh | SENP8 block-2 | SENP8 conf | SENP6 confirm | SENP7 confirm | Casp3 select | SENP luc ctr
COC(=O)c1cccnc1Oc1ccccc1 | 1 | -14 | 20 | 13 | -4 | . | . | . | . | .
C[C@H](CO)N1C[C@H](C)[C@@H](CN(C)C(=O)NC2CCCCC2)Oc2ccc(NS(=O)(=O)c3ccc(F)cc3)cc2C1=O | 1 | -7 | 2 | 3 | -1 | . | . | . | . | .
Cc1cc2nc(C3CCCCC3)c(Cc3cccc(F)c3)n2c(C)c1Br | 3 | . | 6 | . | . | . | . | . | . | .
Cc1ccc(-n2c(C)cc(C(=O)COC(=O)c3c(C)noc3C)c2C)cc1 | 1 | 68* | 16 | 52* | 45 | 52* | 58* | 82* | 59* | 32
CCCC(=O)N(Cc1cc(=O)[nH]c2ccccc12)c1ccccc1C | 0 | -34 | -4 | -5 | -6 | . | . | . | . | .
CCOC(=O)c1sc(NC(=O)c2cccs2)cc1C | 2 | 83* | -52 | 91* | 66* | 28 | 75* | 98* | 81* | 10
Cc1cc2ncc(-c3ncc(C(F)(F)F)cc3Cl)cn2n1 | -14 | -19 | -15 | 59* | 26 | 26 | 40 | 77* | 79* | 28
O=C(NC(=S)Nc1ccc(S(=O)(=O)Nc2nccs2)cc1)c1cccnc1 | 3 | -7 | 23 | 5 | 3 | . | . | . | . | .
Cc1nc2ccc(NS(=O)(=O)c3ccc(F)c(F)c3F)cc2s1 | 26 | -26 | -8 | -3 | 3 | . | . | . | . | .
CCC1CCC(C(=O)NC(C(=O)NCCN2CCOCC2)C(C)C)CC1 (centres undefined) | 0 | -2 | 13 | -2 | 3 | . | . | . | . | .
COc1ccc(-c2nc3c(C)cc(Br)cn3c2Cc2cccc(Cl)c2)cc1OC | 7 | . | -10 | . | . | . | . | . | . | .
CCCc1c(-c2ccc(F)cc2F)ncn1Cc1ccccc1OC | 13 | . | 0 | . | . | . | . | . | . | .
Cc1c(Cl)ccc2sc(NC(=O)c3ccco3)nc12 | 2 | 67* | -212 | 86* | 78* | 35 | 86* | 72* | 54* | 20
O=C(NCc1ccccc1F)c1ccc2c(c1)OCO2 | 1 | -4 | 4 | -6 | -11 | . | . | . | . | .
COc1ccc2cc(-c3ccccc3)ncc2c1 | -3 | 95* | -194 | 98* | 92* | 79* | 95* | 96* | 86* | 33
O=C(NCCc1ccccc1F)c1ccc2c(c1)OCCO2 | 0 | 92* | -3 | 89* | 80* | 89* | 89* | 98* | 94* | 89*
Cc1occc1C(=O)N/N=C/C(Br)=C/c1ccccc1 | 2 | 92* | 5 | 89* | 84* | 66* | 92* | 99* | 88* | 25
COc1cc(NC(=O)/C=C/c2ccccc2[N+](=O)[O-])cc(OC)c1 | 1 | 73* | 14 | 63* | 55* | 11 | 8 | -3 | 0 | 0
Clc1cc(Cl)c2nc(N3CCCCC3)sc2c1 | 1 | 67* | 16 | 47 | 27 | 18 | 9 | 25 | 17 | 11
